In ChEMBL document CHEMBL4732238, “Synthesis, biological evaluation, and structure-activity relationships of new tubulin polymerization inhibitors based on 5-amino-1,2,4-triazole scaffold” (Bioorg Med Chem Lett, 2021):

Legend:
[1] = tested on: MCF7; test: Antiproliferative activity against human MCF7 cells assessed as cell growth inhibition at 100 uM by MTT assay relative to control; format: functional; conditions: read-out: GI
Summary of the method: (§1)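 Five human lines (MCF-7, HeLa, A549, PC-3, Panc-1) exposed to a single 100 μM concentration. Viability read by MTT. Results expressed as […] versus untreated control cells.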

[2] = tested on: PC-3; test: Antiproliferative activity against human PC-3 cells assessed as cell growth inhibition at 100 uM by MTT assay relative to control; format: functional; conditions: read-out: GI; summary of the method: as §1
[3] = tested on: HeLa; test: Antiproliferative activity against human HeLa cells assessed as cell growth inhibition at 100 uM by MTT assay relative to control; format: functional; conditions: read-out: GI; summary of the method: as §1
[4] = tested on: PANC-1; test: Antiproliferative activity against human PANC-1 cells assessed as cell growth inhibition at 100 uM by MTT assay relative to control; format: functional; conditions: read-out: GI; summary of the method: as §1
[5] = tested on: A549; test: Antiproliferative activity against human A549 cells assessed as cell growth inhibition at 100 uM by MTT assay relative to control; format: functional; conditions: read-out: GI; summary of the method: as §1
[6] = tested on: MCF7; test: Antiproliferative activity against human MCF7 cells assessed as cell growth inhibition by MTT assay; format: functional, cell-based
Summary of the method: (§2)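 MTT antiproliferation readout. […] Mean ± SD from three independent experiments.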

[7] = tested on: HeLa; test: Cell cycle arrest in human HeLa cells assessed as accumulation at G1/G0 phase at 10 uM measured after 48 hrs by propidium iodide staining based flow cytometry (reference value: 54.82 %); format: functional
[8] = tested on: HeLa; test: Cell cycle arrest in human HeLa cells assessed as accumulation at G1/G0 phase at 40 uM measured after 48 hrs by propidium iodide staining based flow cytometry (reference value: 54.82 %); format: functional
[9] = tested on: HeLa; test: Cell cycle arrest in human HeLa cells assessed as accumulation at G2/M phase at 20 uM measured after 48 hrs by propidium iodide staining based flow cytometry (reference value: 14.45 %); format: functional
[10] = tested on: HeLa; test: Cell cycle arrest in human HeLa cells assessed as accumulation at G2/M phase at 10 uM measured after 48 hrs by propidium iodide staining based flow cytometry (reference value: 14.45 %); format: functional
[11] = tested on: HeLa; test: Cell cycle arrest in human HeLa cells assessed as accumulation at S phase at 10 uM measured after 48 hrs by propidium iodide staining based flow cytometry (reference value: 30.73 %); format: functional
[12] = target: Tubulin (Homo sapiens) (UniProt P68371+Q9H4B7+P0DPH7+P68366+Q13509+Q71U36+P04350+Q3ZCM7+P07437+P68363+Q9BQE3+Q6PEY2+Q13885+Q9BVA1+Q9BUF5); test: Inhibition of tubulin (unknown origin) polymerization at 10 uM measured every 1 min over 20 mins by fluorescence assay relative to control; format: protein-complex assay
Summary of the method: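 Tubulin in reaction buffer incubated at 37 °C with test agent at final 10 μM; control 1% DMSO. Polymerization followed at 340 nm, read every minute over 20 min. Run three times.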

[13] = tested on: HeLa; test: Cell cycle arrest in human HeLa cells assessed as accumulation at G1/G0 phase at 20 uM measured after 48 hrs by propidium iodide staining based flow cytometry (reference value: 54.82 %); format: functional
[14] = tested on: K562; test: Antiproliferative activity against human K562 cells assessed as cell growth inhibition by MTT assay; format: functional, cell-based
[15] = tested on: HeLa; test: Cell cycle arrest in human HeLa cells assessed as accumulation at S phase at 20 uM measured after 48 hrs by propidium iodide staining based flow cytometry (reference value: 30.73 %); format: functional
[16] = tested on: HeLa; test: Antiproliferative activity against human HeLa cells assessed as cell growth inhibition by MTT assay; format: functional, cell-based; summary of the method: as §2
[17] = tested on: HeLa; test: Cell cycle arrest in human HeLa cells assessed as accumulation at S phase at 40 uM measured after 48 hrs by propidium iodide staining based flow cytometry (reference value: 30.73 %); format: functional
[18] = tested on: PANC-1; test: Antiproliferative activity against human PANC-1 cells assessed as cell growth inhibition by MTT assay; format: functional, cell-based; summary of the method: as §2
[19] = tested on: HeLa; test: Cell cycle arrest in human HeLa cells assessed as accumulation at G2/M phase at 40 uM measured after 48 hrs by propidium iodide staining based flow cytometry (reference value: 14.45 %); format: functional

SMILES | inhibition of growth at 100 µM [1] [%] | inhibition of growth at 100 µM [2] [%] | inhibition of growth at 100 µM [3] [%] | inhibition of growth at 100 µM [4] [%] | inhibition of growth at 100 µM [5] [%] | further results
COc1cc(-c2nc(N)n(CC(=O)Nc3ccc(C(C)C)cc3)n2)cc(OC)c1OC | 8 | 37 | 45 | 22 |  | 
COc1cc(-c2nc(N)n(CC(=O)c3ccc(Cl)cc3)n2)cc(OC)c1OC |  | 26 | 38 | 6 | 26 | 
COc1cc(-c2nc(N)n(CC(=O)Nc3ccc(C(C)(C)C)cc3)n2)cc(OC)c1OC | 93 | 70 | 95 | 93 | 93 | IC50 [6]: 35.6 µM; Activity [7]: 54.33%; Activity [8]: 52.66%; Activity [9]: 15.59%; Activity [10]: 14.7%; Activity [11]: 30.96%; inhibition [12]: 48%; Activity [13]: 56.06%; IC50 [14]: 9.23 µM; Activity [15]: 28.35%; IC50 [16]: 18.9 µM; Activity [17]: 18.6%; IC50 [18]: 35.1 µM; Activity [19]: 28.74%
COc1cc(-c2nc(N)n(CC(=O)c3ccccc3)n2)cc(OC)c1OC | 30 |  | 42 | 4 | 15 | 
COc1cc(-c2nc(N)n(Cc3ccc(C)cc3)n2)cc(OC)c1OC | 55 | 39 | 76 | 53 | 34 | IC50 [6]: 73.8 µM; inhibition [12]: 25%; IC50 [14]: 17.1 µM; IC50 [16]: 46.9 µM; IC50 [18]: 61.5 µM
COc1cc(-c2nc(N)n(CC(=O)Nc3cccc(C)c3)n2)cc(OC)c1OC | 23 | 50 | 18 | 10 | 34 | 
COc1cc(-c2nc(N)n(CC(=O)Nc3ccc(C)cc3F)n2)cc(OC)c1OC | 21 | 25 | 32 | 22 | 12 | 
COc1cccc(NC(=O)Cn2nc(-c3cc(OC)c(OC)c(OC)c3)nc2N)c1 |  | 6 | 39 |  |  | 
COc1cc(-c2nc(N)n(CC(=O)c3ccc(F)cc3)n2)cc(OC)c1OC | 27 | 18 | 9 |  | 13 | 
COc1cc(-c2nc(N)n(CC(=O)c3ccc(F)c(F)c3)n2)cc(OC)c1OC | 48 | 28 | 31 | 52 | 14 | 
COc1ccc(NC(=O)Cn2nc(-c3cc(OC)c(OC)c(OC)c3)nc2N)cc1 | 50 | 33 | 30 |  | 9 | 
COc1cc(-c2nc(N)n(Cc3cccc(C#N)c3)n2)cc(OC)c1OC | 43 |  | 28 | 6 | 30 | 
CCCc1ccc(NC(=O)Cn2nc(-c3cc(OC)c(OC)c(OC)c3)nc2N)cc1 | 70 | 61 | 75 | 91 | 37 | IC50 [6]: 44.7 µM; inhibition [12]: 14%; IC50 [14]: 41.1 µM; IC50 [16]: 56.1 µM; IC50 [18]: 20 µM
COc1cc(-c2nc(N)n(CC(=O)Nc3ccc(Cl)cc3)n2)cc(OC)c1OC | 37 | 14 | 30 | 12 | 22 | 
COc1ccc(/C=C\c2cc(OC)c(OC)c(OC)c2)cc1O [COMBRETASTATIN A4] |  |  |  |  |  | IC50 [6]: 0.17 µM; IC50 [14]: 0.61 µM; IC50 [16]: 0.0047 µM
